From ChEMBL document CHEMBL1157912, “Impact of nature and length of linker incorporated in agonists on toll-like receptor 9-mediated immune responses” (J Med Chem, 2010)

Target: T1, Toll-like receptor 9 (Mus musculus) (UniProt Q9EQU3)
T1 sequence (whole entry): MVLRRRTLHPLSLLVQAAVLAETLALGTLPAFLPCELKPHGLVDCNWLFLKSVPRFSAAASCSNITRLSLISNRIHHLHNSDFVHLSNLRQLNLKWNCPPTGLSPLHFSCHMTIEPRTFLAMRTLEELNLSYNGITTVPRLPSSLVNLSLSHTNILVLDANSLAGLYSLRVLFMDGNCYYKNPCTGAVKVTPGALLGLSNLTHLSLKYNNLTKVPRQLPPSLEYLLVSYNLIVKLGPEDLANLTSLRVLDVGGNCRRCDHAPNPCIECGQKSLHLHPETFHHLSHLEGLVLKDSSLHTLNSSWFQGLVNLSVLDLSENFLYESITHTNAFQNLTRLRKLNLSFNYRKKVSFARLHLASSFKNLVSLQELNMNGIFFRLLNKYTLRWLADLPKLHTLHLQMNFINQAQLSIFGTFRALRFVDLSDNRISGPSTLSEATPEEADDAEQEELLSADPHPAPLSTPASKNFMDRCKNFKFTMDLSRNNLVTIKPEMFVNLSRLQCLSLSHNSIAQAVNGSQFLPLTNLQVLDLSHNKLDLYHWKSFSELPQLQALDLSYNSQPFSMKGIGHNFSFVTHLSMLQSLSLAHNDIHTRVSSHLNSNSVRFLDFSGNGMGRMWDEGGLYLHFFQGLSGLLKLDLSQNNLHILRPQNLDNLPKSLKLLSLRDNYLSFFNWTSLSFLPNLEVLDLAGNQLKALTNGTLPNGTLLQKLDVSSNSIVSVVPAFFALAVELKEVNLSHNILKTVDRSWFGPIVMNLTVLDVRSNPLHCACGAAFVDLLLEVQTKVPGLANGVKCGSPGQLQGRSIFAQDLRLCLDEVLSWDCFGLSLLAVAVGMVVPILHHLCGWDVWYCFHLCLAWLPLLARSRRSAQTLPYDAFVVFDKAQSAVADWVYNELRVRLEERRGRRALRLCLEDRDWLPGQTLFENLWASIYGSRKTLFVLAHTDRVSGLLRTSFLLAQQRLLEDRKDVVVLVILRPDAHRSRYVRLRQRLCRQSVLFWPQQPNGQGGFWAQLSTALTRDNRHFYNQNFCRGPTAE
Assay: Activation of mouse TLR9 expressed in HEK293 cells assessed as induction of NF-kappaB activity after 18 hrs by SEAP assay
Type: cell-based
Procedure, shortened: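 HEK293 cells stably expressing mouse TLR9 were grown in DMEM with 10% heat-inactivated FBS. At 80% confluence they were transiently transfected with a SEAP reporter plasmid (100 ng/well, lipofectamine) for 6 h. Medium was then replaced and agonists were added for 18 h. Supernatant SEAP was read with QuantiBlue substrate at 620-645 nm. Results are expressed as fold NF-κB activity over PBS control.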

Row | SMILES | Activity
1 | Cc1cn([C@H]2C[C@H](OCC[C@H](O)COP(=O)(S)O[C@H]3C[C@H](n4cc(C)c(=O)[nH]c4=O)O[C@@H]3COP(=O)(S)O[C@H]3[C@@H](O)[C@H](n4ccc(N)nc4=O)O[C@@H]3COP(=O)(S)O[C@H]3C[C@H](n4cc(C)c(=O)[nH]c4=O)O[C@@H]3COP(=O)(S)O[C@H]3C[C@H](n4cc(C)c(=O)[nH]c4=O)O[C@@H]3COP(=O)(S)O[C@H]3C[C@H](n4ccc5c(=O)[nH]c(N)nc54)O[C@@H]3COP(=O)(S)O[C@H]3[C@@H](O)[C@H](n4ccc(N)nc4=O)O[C@@H]3COP(=O)(S)O[C@H]3C[C@H](n4cc(C)c(=O)[nH]c4=O)O[C@@H]3COP(=O)(S)O[C@H]3[C@@H](O)[C@H](n4cnc5c(=O)[nH]c(N)nc54)O[C@@H]3COP(=O)(S)O[C@H]3C[C@H](n4cc(C)c(=O)[nH]c4=O)O[C@@H]3COP(=O)(S)O[C@H]3[C@@H](O)[C@H](n4ccc(N)nc4=O)O[C@@H]3COP(=O)(S)O[C@H]3C[C@H](n4cc(C)c(=O)[nH]c4=O)O[C@@H]3CO)[C@@H](COP(=O)(S)O[C@H]3[C@@H](O)[C@H](n4ccc(N)nc4=O)O[C@@H]3COP(=O)(S)O[C@H]3C[C@H](n4cc(C)c(=O)[nH]c4=O)O[C@@H]3COP(=O)(S)O[C@H]3C[C@H](n4cc(C)c(=O)[nH]c4=O)O[C@@H]3COP(=O)(S)O[C@H]3C[C@H](n4ccc5c(=O)[nH]c(N)nc54)O[C@@H]3COP(=O)(S)O[C@H]3[C@@H](O)[C@H](n4ccc(N)nc4=O)O[C@@H]3COP(=O)(S)O[C@H]3C[C@H](n4cc(C)c(=O)[nH]c4=O)O[C@@H]3COP(=O)(S)O[C@H]3[C@@H](O)[C@H](n4cnc5c(=O)[nH]c(N)nc54)O[C@@H]3COP(=O)(S)O[C@H]3C[C@H](n4cc(C)c(=O)[nH]c4=O)O[C@@H]3COP(=O)(S)O[C@H]3[C@@H](O)[C@H](n4ccc(N)nc4=O)O[C@@H]3COP(=O)(S)O[C@H]3C[C@H](n4cc(C)c(=O)[nH]c4=O)O[C@@H]3CO)O2)c(=O)[nH]c1=O (some centres undefined) | Dose-dependent effect
2 | Cc1cn([C@H]2C[C@H](OCCOCCOCCOCCOCCOCCOP(=O)(S)O[C@H]3C[C@H](n4cc(C)c(=O)[nH]c4=O)O[C@@H]3COP(=O)(S)O[C@H]3[C@@H](O)[C@H](n4ccc(N)nc4=O)O[C@@H]3COP(=O)(S)O[C@H]3C[C@H](n4cc(C)c(=O)[nH]c4=O)O[C@@H]3COP(=O)(S)O[C@H]3C[C@H](n4cc(C)c(=O)[nH]c4=O)O[C@@H]3COP(=O)(S)O[C@H]3C[C@H](n4ccc5c(=O)[nH]c(N)nc54)O[C@@H]3COP(=O)(S)O[C@H]3[C@@H](O)[C@H](n4ccc(N)nc4=O)O[C@@H]3COP(=O)(S)O[C@H]3C[C@H](n4cc(C)c(=O)[nH]c4=O)O[C@@H]3COP(=O)(S)O[C@H]3[C@@H](O)[C@H](n4cnc5c(=O)[nH]c(N)nc54)O[C@@H]3COP(=O)(S)O[C@H]3C[C@H](n4cc(C)c(=O)[nH]c4=O)O[C@@H]3COP(=O)(S)O[C@H]3[C@@H](O)[C@H](n4ccc(N)nc4=O)O[C@@H]3COP(=O)(S)O[C@H]3C[C@H](n4cc(C)c(=O)[nH]c4=O)O[C@@H]3CO)[C@@H](COP(=O)(S)O[C@H]3[C@@H](O)[C@H](n4ccc(N)nc4=O)O[C@@H]3COP(=O)(S)O[C@H]3C[C@H](n4cc(C)c(=O)[nH]c4=O)O[C@@H]3COP(=O)(S)O[C@H]3C[C@H](n4cc(C)c(=O)[nH]c4=O)O[C@@H]3COP(=O)(S)O[C@H]3C[C@H](n4ccc5c(=O)[nH]c(N)nc54)O[C@@H]3COP(=O)(S)O[C@H]3[C@@H](O)[C@H](n4ccc(N)nc4=O)O[C@@H]3COP(=O)(S)O[C@H]3C[C@H](n4cc(C)c(=O)[nH]c4=O)O[C@@H]3COP(=O)(S)O[C@H]3[C@@H](O)[C@H](n4cnc5c(=O)[nH]c(N)nc54)O[C@@H]3COP(=O)(S)O[C@H]3C[C@H](n4cc(C)c(=O)[nH]c4=O)O[C@@H]3COP(=O)(S)O[C@H]3[C@@H](O)[C@H](n4ccc(N)nc4=O)O[C@@H]3COP(=O)(S)O[C@H]3C[C@H](n4cc(C)c(=O)[nH]c4=O)O[C@@H]3CO)O2)c(=O)[nH]c1=O (some centres undefined) | Dose-dependent effect
3 | Cc1cn([C@H]2C[C@H](OCCC(O)CCOP(=O)(S)O[C@H]3C[C@H](n4cc(C)c(=O)[nH]c4=O)O[C@@H]3COP(=O)(S)O[C@H]3[C@@H](O)[C@H](n4ccc(N)nc4=O)O[C@@H]3COP(=O)(S)O[C@H]3C[C@H](n4cc(C)c(=O)[nH]c4=O)O[C@@H]3COP(=O)(S)O[C@H]3C[C@H](n4cc(C)c(=O)[nH]c4=O)O[C@@H]3COP(=O)(S)O[C@H]3C[C@H](n4ccc5c(=O)[nH]c(N)nc54)O[C@@H]3COP(=O)(S)O[C@H]3[C@@H](O)[C@H](n4ccc(N)nc4=O)O[C@@H]3COP(=O)(S)O[C@H]3C[C@H](n4cc(C)c(=O)[nH]c4=O)O[C@@H]3COP(=O)(S)O[C@H]3[C@@H](O)[C@H](n4cnc5c(=O)[nH]c(N)nc54)O[C@@H]3COP(=O)(S)O[C@H]3C[C@H](n4cc(C)c(=O)[nH]c4=O)O[C@@H]3COP(=O)(S)O[C@H]3[C@@H](O)[C@H](n4ccc(N)nc4=O)O[C@@H]3COP(=O)(S)O[C@H]3C[C@H](n4cc(C)c(=O)[nH]c4=O)O[C@@H]3CO)[C@@H](COP(=O)(S)O[C@H]3[C@@H](O)[C@H](n4ccc(N)nc4=O)O[C@@H]3COP(=O)(S)O[C@H]3C[C@H](n4cc(C)c(=O)[nH]c4=O)O[C@@H]3COP(=O)(S)O[C@H]3C[C@H](n4cc(C)c(=O)[nH]c4=O)O[C@@H]3COP(=O)(S)O[C@H]3C[C@H](n4ccc5c(=O)[nH]c(N)nc54)O[C@@H]3COP(=O)(S)O[C@H]3[C@@H](O)[C@H](n4ccc(N)nc4=O)O[C@@H]3COP(=O)(S)O[C@H]3C[C@H](n4cc(C)c(=O)[nH]c4=O)O[C@@H]3COP(=O)(S)O[C@H]3[C@@H](O)[C@H](n4cnc5c(=O)[nH]c(N)nc54)O[C@@H]3COP(=O)(S)O[C@H]3C[C@H](n4cc(C)c(=O)[nH]c4=O)O[C@@H]3COP(=O)(S)O[C@H]3[C@@H](O)[C@H](n4ccc(N)nc4=O)O[C@@H]3COP(=O)(S)O[C@H]3C[C@H](n4cc(C)c(=O)[nH]c4=O)O[C@@H]3CO)O2)c(=O)[nH]c1=O (some centres undefined) | Dose-dependent effect
4 | Cc1cn([C@H]2C[C@H](OCCOCCOCCOCCOP(=O)(S)O[C@H]3C[C@H](n4cc(C)c(=O)[nH]c4=O)O[C@@H]3COP(=O)(S)O[C@H]3[C@@H](O)[C@H](n4ccc(N)nc4=O)O[C@@H]3COP(=O)(S)O[C@H]3C[C@H](n4cc(C)c(=O)[nH]c4=O)O[C@@H]3COP(=O)(S)O[C@H]3C[C@H](n4cc(C)c(=O)[nH]c4=O)O[C@@H]3COP(=O)(S)O[C@H]3C[C@H](n4ccc5c(=O)[nH]c(N)nc54)O[C@@H]3COP(=O)(S)O[C@H]3[C@@H](O)[C@H](n4ccc(N)nc4=O)O[C@@H]3COP(=O)(S)O[C@H]3C[C@H](n4cc(C)c(=O)[nH]c4=O)O[C@@H]3COP(=O)(S)O[C@H]3[C@@H](O)[C@H](n4cnc5c(=O)[nH]c(N)nc54)O[C@@H]3COP(=O)(S)O[C@H]3C[C@H](n4cc(C)c(=O)[nH]c4=O)O[C@@H]3COP(=O)(S)O[C@H]3[C@@H](O)[C@H](n4ccc(N)nc4=O)O[C@@H]3COP(=O)(S)O[C@H]3C[C@H](n4cc(C)c(=O)[nH]c4=O)O[C@@H]3CO)[C@@H](COP(=O)(S)O[C@H]3[C@@H](O)[C@H](n4ccc(N)nc4=O)O[C@@H]3COP(=O)(S)O[C@H]3C[C@H](n4cc(C)c(=O)[nH]c4=O)O[C@@H]3COP(=O)(S)O[C@H]3C[C@H](n4cc(C)c(=O)[nH]c4=O)O[C@@H]3COP(=O)(S)O[C@H]3C[C@H](n4ccc5c(=O)[nH]c(N)nc54)O[C@@H]3COP(=O)(S)O[C@H]3[C@@H](O)[C@H](n4ccc(N)nc4=O)O[C@@H]3COP(=O)(S)O[C@H]3C[C@H](n4cc(C)c(=O)[nH]c4=O)O[C@@H]3COP(=O)(S)O[C@H]3[C@@H](O)[C@H](n4cnc5c(=O)[nH]c(N)nc54)O[C@@H]3COP(=O)(S)O[C@H]3C[C@H](n4cc(C)c(=O)[nH]c4=O)O[C@@H]3COP(=O)(S)O[C@H]3[C@@H](O)[C@H](n4ccc(N)nc4=O)O[C@@H]3COP(=O)(S)O[C@H]3C[C@H](n4cc(C)c(=O)[nH]c4=O)O[C@@H]3CO)O2)c(=O)[nH]c1=O (some centres undefined) | Dose-dependent effect
